Assay outcomes deposited in PubChem by several laboratories.
Rows were chosen to be rich in hits. Some 4.8% of all compounds tested hit in one or more screens of this group.
PAFAH1B3 FP inh: PAFAH1B3 enzyme inhibitors, primary screen, biochemical, fluorescence polarization, human | Platelet-activating factor acetylhydrolase IB subunit alpha1 (Homo sapiens), Q15102 | recombinant PAFAH1B3, FP-rhodamine probe | inhibition, % at 3.39 µM | 0.28% of 340,000 active | AID 492972, 2010;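 active = inhibition above the screen-wide average of all tested compounds plus 3 SD, cut at about 25% in these data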;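 note: 0% = enzyme with DMSO only and 100% = wells lacking PAFAH1B3 protein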
pPAFAH FP inh: pPAFAH enzyme inhibitors, primary screen, biochemical, fluorescence polarization, human. recombinant pPAFAH, FP-rhodamine probe fluorescence polarization. Platelet-activating factor acetylhydrolase (Homo sapiens), Q13093. inhibition, % at 3.39 µM. 1.5% of 330,000 active;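 active = inhibition above the mean inhibition across the screen plus 3 SD, cut at about 25% in these data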;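 note: inhibitors block binding of the rhodamine activity-based probe so polarization drops; 0% = enzyme with DMSO and 100% = wells lacking pPAFAH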
UCH37 DUB inh: inhibitors of human UCH37 deubiquitinase, primary screen, biochemical, Ub-AMC cleavage, fluorescence | AID 588478, 2011 | purified proteasome/UCH37 | inhibition, % (test concentration not listed) | 0.33% of 330,000 active | Ubiquitin carboxyl-terminal hydrolase isozyme L5 (Homo sapiens), Q9Y5K5;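 active = mean inhibition over replicate wells above about 20%, limit read from the data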;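 note: 0% = compound-free wells with enzyme and 100% = wells lacking proteasome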
Target sequence (Q9Y5K5 whole entry, looked up): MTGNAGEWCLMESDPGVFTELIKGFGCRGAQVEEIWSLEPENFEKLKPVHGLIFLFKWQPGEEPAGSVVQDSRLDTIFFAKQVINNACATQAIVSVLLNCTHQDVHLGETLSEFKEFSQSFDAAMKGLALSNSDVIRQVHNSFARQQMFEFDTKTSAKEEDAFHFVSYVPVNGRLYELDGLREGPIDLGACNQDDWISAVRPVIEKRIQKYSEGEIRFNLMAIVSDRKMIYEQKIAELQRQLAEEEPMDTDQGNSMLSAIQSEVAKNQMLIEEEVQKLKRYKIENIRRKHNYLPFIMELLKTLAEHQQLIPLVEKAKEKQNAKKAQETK
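Schedule: 30 min plus 25 min, room temperature / Material: human UCH37 within purified proteasomes / Technique: AMC fluorescence intensity at 355/460 nm / Buffer or medium: pH 7.4 Tris-HCl (50 mM) with ovalbumin, ATP-MgCl2, DTT / Controls: wells without proteasome as full block, compound-free enzyme plus substrate as uninhibited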
PAFAH1B2 inh: PAFAH1B2 enzyme inhibitors, primary screen, biochemical, fluorescence polarization, human | inhibition, % at 3.39 µM | 1.2% of 340,000 active | Platelet-activating factor acetylhydrolase IB subunit alpha2 (Homo sapiens), P68402 | recombinant PAFAH1B2, FP-rhodamine activity probe;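 active = inhibition above the mean of all tested compounds plus 3 SD, cut at about 24% in these data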;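 note: 0% = enzyme with DMSO and 100% = wells lacking PAFAH1B2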
PAFAH2 FP inh: PAFAH2 enzyme inhibitors, primary screen, biochemical, fluorescence polarization, human; recombinant PAFAH2, FP-rhodamine activity probe; AID 492956, 2010; Platelet-activating factor acetylhydrolase 2, cytoplasmic (Homo sapiens), Q99487; 0.99% of 340,000 active; inhibition, % at 3.39 µM;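 active = inhibition above the mean over all tested compounds plus 3 SD, cut at about 30% in these data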;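 note: inhibitors block probe labeling of enzyme so polarization drops; 0% = enzyme with DMSO and 100% = wells lacking PAFAH2 protein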
GRIN3A LBD mod: binders of NR3A ligand-binding domain, primary screen, biophysical, differential scanning fluorimetry, uHTS. Glutamate receptor ionotropic, NMDA 3A (GRIN3A) ligand-binding domain. NR3A LBD differential scanning fluorimetry, Tm shift; 0% = protein alone, 100% = glycine-bound protein. Tm shift relative to glycine control, % at 25 µM. 2.5% of 340,000 active. AID 1259313, 2017;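 active = melting temperature shift of at least 10% of the positive control shift, at one fixed dose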
UCH37 reconfirm: retest of human UCH37 deubiquitinase inhibitors, confirmation, biochemical, Ub-AMC cleavage rate, fluorescence; shares compounds with UCH37 DUB inh; Proteasome-bound UCH37; inhibition, % at 20 µM; 27% of 480 active;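 active = average inhibition over replicates above about 50%, so the earlier screening hit is confirmed, limit read from the data; inactive = the rest, counted as false positives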;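 note: based on cleavage rate fitted by regression over a 30 min kinetic read; 0% = proteasome plus Ub-AMC and 100% = Ub-AMC without proteasome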
* hit, by the source's call.

What do the screens show for `Cn1cnnc1Sc1ccc(/C=C/C(=O)c2ccc(O)cc2)cc1[N+](=O)[O-]`?
PAFAH1B3 FP inh: -4; pPAFAH FP inh: 4; UCH37 DUB inh: 11; PAFAH1B2 inh: -2; PAFAH2 FP inh: 13; GRIN3A LBD mod: -6

What do the screens show for `CC(=NNc1nc2ccccc2s1)c1ccc2c(c1)OCO2`?
UCH37 DUB inh: 6

What do the screens show for `Cc1[nH]n(-c2ccccc2)c(=O)c1C(C[N+](=O)[O-])c1ccc(Cl)cc1` (centres undefined)?
PAFAH1B3 FP inh: 4; pPAFAH FP inh: 5; UCH37 DUB inh: 41*; PAFAH1B2 inh: 17; PAFAH2 FP inh: 2; GRIN3A LBD mod: -6; UCH37 reconfirm: -1

Results for O=C(COC(=O)c1ccc([N+](=O)[O-])s1)NCc1ccccc1 ?
PAFAH1B3 FP inh: 16; pPAFAH FP inh: 23; UCH37 DUB inh: 39*; PAFAH1B2 inh: 11; PAFAH2 FP inh: 11; GRIN3A LBD mod: -5; UCH37 reconfirm: 10

Results for O=C(NN=Cc1ccc2c(c1)OCO2)C(O)c1ccccc1 (centres undefined) ?
UCH37 DUB inh: 4

Results for C(/C=C/c1ccccc1)=NN1CCN(c2ccccc2)CC1 ?
UCH37 DUB inh: 3

What do the screens show for `O=C(Cc1ccc(Cl)cc1)Nc1ncc([N+](=O)[O-])s1`?
PAFAH1B3 FP inh: 3; UCH37 DUB inh: 1; PAFAH1B2 inh: 16; PAFAH2 FP inh: 10; GRIN3A LBD mod: -7

Results for O=C1C(C2=C(O)c3ccccc3C2=O)=Nc2ccccc21 ?
PAFAH1B3 FP inh: 55*; pPAFAH FP inh: 26*; UCH37 DUB inh: 85*; PAFAH1B2 inh: 20; PAFAH2 FP inh: 53*; GRIN3A LBD mod: -1; UCH37 reconfirm: 103*

How did CN1C(=O)/C(=C\C=C2/CCCN2C)N(C)C1=S do in these assays?
PAFAH1B3 FP inh: 8; pPAFAH FP inh: 1; UCH37 DUB inh: 39*; PAFAH1B2 inh: 0; PAFAH2 FP inh: -4; GRIN3A LBD mod: 5; UCH37 reconfirm: 31

Results for CC(=O)N(N=C1Sc2ccccc2C1=O)c1ccccc1 ?
UCH37 DUB inh: 31*; UCH37 reconfirm: 19

How did O=S(=O)(NCCC1=CCCCC1)c1cccc(S(=O)(=O)N2CCOCC2)c1 do in these assays?
PAFAH1B3 FP inh: 3; pPAFAH FP inh: 30*; UCH37 DUB inh: 58*; PAFAH1B2 inh: 10; PAFAH2 FP inh: -3; GRIN3A LBD mod: 5; UCH37 reconfirm: 59*

What do the screens show for `C#CCOCCOCCOCCNc1nc(N2CCN(C(=O)Cn3cc(CCO)nn3)CC2)nc(N2CCN(C(=O)[C@H]([C@@H](C)O)n3cc(CCCCN)nn3)CC2)n1`?
PAFAH1B3 FP inh: 0; pPAFAH FP inh: 5; UCH37 DUB inh: 38*; PAFAH1B2 inh: 6; PAFAH2 FP inh: 2; GRIN3A LBD mod: 2; UCH37 reconfirm: 19

Results for O=c1c2cc(NC(=S)NC3CCCC3)ccc2nc2n1CCCCC2 ?
PAFAH1B3 FP inh: -4; pPAFAH FP inh: -3; UCH37 DUB inh: 3; PAFAH1B2 inh: 8; PAFAH2 FP inh: 2; GRIN3A LBD mod: 0

How did O=C(CCc1ccccc1)NCCSc1ccccc1 do in these assays?
PAFAH1B3 FP inh: 7; pPAFAH FP inh: 0; UCH37 DUB inh: 0; PAFAH1B2 inh: 5; PAFAH2 FP inh: -1; GRIN3A LBD mod: 0

What do the screens show for `CCOC(=O)N1CCN(C2=C(NS(=O)(=O)c3ccc(NC(C)=O)cc3)C(=O)c3ccccc3C2=O)CC1`?
PAFAH1B3 FP inh: 10; pPAFAH FP inh: 4; UCH37 DUB inh: 30*; PAFAH1B2 inh: 6; PAFAH2 FP inh: 11; GRIN3A LBD mod: 1; UCH37 reconfirm: 15

How did COc1ccccc1NC(=O)CC1S/C(=N/N=C2CCCc3ccccc32)NC1=O (centres undefined) do in these assays?
UCH37 DUB inh: 4
